# High-throughput results from PubChem.
# Autophagy HCS = autophagy modulation, high-content screen. 190,000 compounds, 0.98% hits. AID 463193. MEF GFP-LC3 puncta imaging; test concentration mostly 10 µM. calls only at 10 µM (by protocol);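 active = percentage of spot-positive cells more than 3 SD above its plate mean, without a fluorescence outlier flag or 80% toxicity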;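 note: spot-positive cell cutoff set from DMSO-treated cells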
# MDM2 E3 inh = Mdm2 E3 ligase (human) inhibition. Q00987. cell-based MDM2 ubiquitination luciferase reporter, 2 h; 0 = plate control, 100 = twice control, blank-subtracted. signal enhancement, % at 5 µM. 210,000 compounds, 0.11% hits. AID 1230;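 active = signal enhancement of 30% or more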;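 note: luminescence tracks abundance of the self-degrading MDM2-luciferase fusion protein; higher signal means inhibition of MDM2 E3 ligase activity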
# Target sequence (Q00987 whole entry, looked up, the tested form may be a part): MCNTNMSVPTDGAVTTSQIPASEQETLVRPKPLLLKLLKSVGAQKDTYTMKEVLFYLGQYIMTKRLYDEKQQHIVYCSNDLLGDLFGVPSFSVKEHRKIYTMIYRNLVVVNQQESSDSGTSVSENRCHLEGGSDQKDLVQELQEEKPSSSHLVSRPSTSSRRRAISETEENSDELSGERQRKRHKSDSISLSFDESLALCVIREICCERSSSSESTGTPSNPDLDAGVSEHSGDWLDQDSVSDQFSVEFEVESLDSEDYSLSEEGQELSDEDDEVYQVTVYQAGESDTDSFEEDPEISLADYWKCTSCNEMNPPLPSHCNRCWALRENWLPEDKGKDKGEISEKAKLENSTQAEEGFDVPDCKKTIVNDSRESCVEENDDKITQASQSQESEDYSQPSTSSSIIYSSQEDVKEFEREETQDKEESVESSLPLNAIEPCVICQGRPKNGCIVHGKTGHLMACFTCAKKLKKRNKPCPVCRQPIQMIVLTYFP
#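 Assay system: stable mammalian line carrying autodegrading MDM2–luciferase fusion reporter; amount: 2000 cells seeded into each well; buffer or medium: DMEM; benchmarks: plate control and blank wells; signal: luciferase luminescence; timing: 2 h compound exposure at 37 °C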
# Dynein transport = blocks dynein driven cargo transport along microtubules; z-score, hits read low; 220,000 compounds, 0.47% hits; 3617.4 mouse cells, GR-EGFP nuclear translocation imaging; test concentration mostly 20 µM; stimulated with dexamethasone, 1 µM; active compounds read low;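 active = plate z-score of nuclear minus cytoplasmic receptor signal below a set negative limit, without overly bright fluorescence or cell loss, cut at about -3.5 in these data, passing the limit was not always enough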;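 note: z-score of nuclear minus cytoplasmic ring GR-EGFP intensity difference per well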
#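 Buffer or medium: Induction medium lacking tetracycline, stripped serum | Also added: Dexamethasone agonist, 1.0 µM final, for 30 min | Timing: 48 h induction, 1 h compound, 30 min dex at 37 °C | Detection: Formaldehyde fixation, Hoechst nuclear stain, 10x automated fluorescence imaging | Measure: Nuclear versus cytoplasmic GR-EGFP signal, averaged per well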
# TNF death inh = TNF-alpha cell death inhibition in Jurkat FADD-/- cells; activation (protection from cell death), % at 10 µM; Jurkat FADD-/- TNF necroptosis rescue, ATP luminescence, 24 h; 0 = TNF only, 100 = no-TNF cells; 220,000 compounds, 0.068% hits; AID 463075;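 active = activation, meaning protection from cell death, of at least 50% relative to plate controls; inactive = activation below 50%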;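 note: necroptosis triggered by 40 ng/mL TNF-alpha added together with compound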
# zVAD death inh = L929 zVAD cell death inhibition; 220,000 compounds, 0.38% hits; L929 zVAD necroptosis rescue, ATP luminescence, 24 h; with zVAD 60 µM; AID 1377; viability rescue, % at 10 µM;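 active = activation, scaled between plate controls, above about 75%, limit read from the data; inactive = activation under that limit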;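 note: 0% = zVAD with DMSO and 100% = DMSO alone without zVAD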
# Hck Nef HTS = human Hck-Nef kinase inhibition; P08631; Recombinant Hck-YEEI plus Nef, Z-Lyte FRET kinase assay; inhibition, % at 20 µM; 220,000 compounds, 0.68% hits;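 active = Hck-Nef kinase inhibition above about 50%, limit read from the data; inactive = inhibition below that limit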;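 note: 0% = DMSO with Hck plus Nef and 100% = Hck alone without Nef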
# Hck-Nef confirm = Hck-Nef kinase inhibition, confirmation; shares compounds with Hck Nef HTS; Recombinant Hck-YEEI:Nef, Z-Lyte FRET kinase assay; calls only at 10 µM; 1,300 compounds, 28% hits; AID 463188;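 active = average inhibition of at least 50%, with Z-scores no higher than 3 in both the phospho-tyrosine peptide and fluorescence counterscreens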
# An asterisk follows results filed as active; i = inactive; . = no result given; + = active, no number. Sampled rows, rich in hits. Any-hit rate of the full collection: about 2.4%.
SMILES,Autophagy HCS,MDM2 E3 inh,Dynein transport,TNF death inh,zVAD death inh,Hck Nef HTS,Hck-Nef confirm
C/C=C/C=C\C(=O)Nc1cccc(C2=NOC3(C2)C[C@@H](C(N)=O)N(C(=O)c2cc([N+](=O)[O-])cc([N+](=O)[O-])c2)C3)c1 (some centres not stated),.,-5,0.18,-1,0,50*,i
COc1cccc2sc(Nc3nnc(-c4ccccc4Cl)o3)nc12,+,-4,-0.084,-13,0,1,.
Cc1ccc(C(=O)c2oc3ccccc3c2NC(=O)c2cc(-c3ccccc3O)n[nH]2)cc1,+,-4,0.9,4,1,0,.
CC1=C(C)CC(C(=O)NCc2ccccn2)C(C(=O)O)C1 (configuration not stated),.,-11,-0.37,-1,1,5,.
Cc1ccc(NC(=O)Cn2c(O)c(N=NC(=O)c3cc4ccccc4cc3O)c3ccccc32)cc1,i,-14,-0.44,1,1,51*,i
Cc1cccc(NC(=O)CSc2nc(COc3ccccc3)nc3ccccc23)c1C,i,-12,0.088,-2,0,60*,i
CCOC(=O)c1c(NC(=O)C2CCCO2)sc(C(=O)OC(C)(C)C)c1C (configuration not stated),i,.,0.64,0,0,68*,i
CC(C)(CO)NC(=S)NCc1ccco1,.,-16,1.6,-2,-1,-22,.
O=C(NC(=O)N1CCCC1)c1csnn1,.,-6,-0.4,1,1,15,.
Cc1ccc(CSc2nnc(SCC(=O)N/N=C/c3c[nH]c4ccccc34)s2)cc1,i,-89,0.27,-2,0,38,.
COCc1cc(C)nc(OCC(=O)N/N=C/c2ccco2)c1C#N,i,2,-0.47,1,1,3,.
Cc1[nH]n(-c2ccccc2)c(=O)c1C=Nc1cccc2cccnc12,+,10,-1.1,-6,12,3,.
Fc1cccc(-n2c(-c3cccs3)nc3nc4ccccc4nc32)c1,.,.,-0.81,-1,-1,59*,i
CC(C)Cn1c(N)c(C(=O)COC(=O)c2cc(C(F)(F)F)nc3c(C(F)(F)F)cccc23)c(=O)n(C)c1=O,i,.,0.37,-2,-1,-10,.
Cc1cc(C)cc(N2CC34C=CC(O3)C(C(=O)OCC(=O)NCc3ccco3)C4C2=O)c1 (configuration not stated),i,-12,-0.68,-7,0,0,.
CCCc1cc(-c2[nH]ncc2-c2ccc3c(c2)OCCCO3)c(O)cc1O,i,6,-0.82,-9,0,74*,+
COc1ccc(N2C(=O)c3ccccc3NC23C(=O)N(C)c2ccccc23)cc1 (configuration not stated),i,.,0.2,-1,0,7,.
O=C(NC1CCCc2ccccc21)C1CCN(C(=O)c2sccc2-n2cccc2)CC1 (configuration not stated),i,-22,-0.17,2,1,0,.
FC(F)(F)c1cccc(NC(=S)NCC(c2cccnc2)N2CCOCC2)c1 (configuration not stated),i,-16,-0.41,3,0,2,.
CC(C)NC(=O)c1ccccc1NC(=O)Cc1ccc(Br)cc1,i,-17,-0.74,2,1,-5,.
COC(=O)c1ccccc1NC(=O)c1cccs1,i,4,-0.42,-2,-1,7,.
COc1ccc(C)cc1NC(=O)Nc1cnccn1,i,-15,-0.51,-4,73,102*,+
CCc1ccc2nc(NC(=O)c3ccc4c(=O)[nH]c(CN5CCOCC5)nc4c3)sc2c1,i,-12,-0.49,-2,0,109*,+
Cc1ccc(NC(=O)C2(c3cccs3)CCOCC2)cc1C,i,.,-0.057,2,1,4,.
